# Assay results taken from ChEMBL document CHEMBL1121966, “(2R*,3S*)-1-[125I]Iodo-2,3-bis(4-hydroxyphenyl)pentane ([125I]iodonorhexestrol) and (2R*,3S*)-1-[77Br]Bromo-2,3-bis(4-hydroxyphenyl)pentane ([77Br]bromonorhexestrol), two gamma-emitting estrogens that show receptor-mediated uptake by target tissues in vivo” (1982).
# Where “and” joins values, the source holds several entries; their conditions need not be identical. Equal entries are not always repeated.
# Key:
# [1] = Tissue/blood distribution ratio was measured in immature female rats at 6 hr; format: functional
# Method in brief: (§1)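 Immature (25 day) female Sprague-Dawley rats (ca. 50 g) were dosed iv (jugular or tail vein) in ethanol plus 0.9% NaCl/rat serum (1:1). Doses were 2 μCi of [125I]iodonorhexestrol (≤15 pmol/dose), or 2 μCi each of [77Br]bromonorhexestrol (≤1.25 pmol/dose) and 16α-[125I]iodoestradiol (2 pmol/dose). Rats were killed at 1, 3 or 6 h; blood and tissues were weighed and γ-counted. Thyroid weight assumed 0.005 g/100 g body weight. Mean ± SD.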
# [2] = Lung/blood distribution ratio was determined in immature female rats at 1 hr with unlabeled estradiol; format: functional
# Method in brief: (§2)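 Immature (25-day, ca. 50 g) Sprague-Dawley female rats received an iv injection (jugular or tail vein) of HPLC-purified tracer in ethanol plus 0.9% NaCl/rat serum 1:1. Doses were 2 μCi [125I]iodo tracer (≤15 pmol), or 2 μCi [77Br]bromo tracer (≤1.25 pmol) with 2 μCi 16α-[125I]iodoestradiol. Animals were killed at 1 h; blood and tissues were weighed and γ-counted. Blocking: coinjected unlabeled estradiol, 9 μg (iodo) or 18 μg (bromo). Mean ± SD.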
# [3] = species: Rattus norvegicus; experiment: Percent injected dose per gram lung at 6 hr; format: functional; method in brief: as §1
# [4] = Uptake ratio was measured with 16-alpha-[125I]-iodo-17-beta-estradiol in immature rats at 6 hr; format: functional
# Method in brief: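 Immature (25 day, ca. 50 g) female Sprague-Dawley rats received iv (jugular or tail vein) 2 μCi each of the 77Br ligand (≤1.25 pmol/dose) and 16α-[125I]iodoestradiol (2 pmol/dose), in ethanol plus 0.9% NaCl/rat serum 1:1. Rats were killed at 3 or 6 h, five per time point. Blood and tissues were weighed and counted. The 77Br/125I ratio was calculated per rat and averaged. Nontarget was the mean of esophagus, spleen, lung and muscle.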
# [5] = species: Rattus norvegicus; experiment: Percent injected dose per gram Muscle at 1 hr with unlabeled estradiol; format: functional; method in brief: as §2
# [6] = species: Rattus norvegicus; experiment: Percent injected dose per gram Ovaries at 3h; format: functional
# Method in brief: (§3)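 Dual-label study in immature 25-day female Sprague-Dawley rats (ca. 50 g). Each received 2 μCi [77Br]bromo tracer (≤1.25 pmol/dose) and 2 μCi 16α-[125I]iodoestradiol (2 pmol/dose) by tail or jugular vein, in ethanol diluted with saline/rat serum 1:1. Rats were killed at 3 or 6 h; blood and 11 tissues were weighed and counted. Five rats per time point; mean ± SD.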
# [7] = Spleen/blood distribution ratio was determined immature female rats at 3h; format: functional; method in brief: as §1
# [8] = species: Rattus norvegicus; experiment: Percent injected dose per gram blood at 1 hr with unlabeled estradiol; format: functional; method in brief: as §2
# [9] = Kidney/blood distribution ratio was determined in immature female rats at 3h; format: functional; method in brief: as §3
# [10] = Lung/blood distribution ratio was determined in immature female rats at 1 hr; format: functional; method in brief: as §2
# [11] = species: Rattus norvegicus; experiment: Percent injected dose per gram thyroid at 1 hr with unlabeled estradiol; format: functional, Thyroid gland
# Method in brief: (§4)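 Same iv biodistribution in immature female rats, killed at 1 h, with unlabeled estradiol coinjected to block receptor uptake: 9 μg with [125I]iodonorhexestrol (3 rats), 18 μg with the [77Br]bromonorhexestrol/16α-[125I]iodoestradiol pair (5 rats). Tissue and blood radioactivity were counted as % injected dose/g and tissue-to-blood ratio.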
# [12] = Esophagus/blood distribution ratio was determined in immature female rats at 3h; format: functional; method in brief: as §3
# [13] = species: Rattus norvegicus; experiment: Percent injected dose per gram liver at 1 hr with unlabeled estradiol; format: functional; method in brief: as §4
# [14] = Kidney/blood distribution ratio was determined in immature female rats at 1 hr with unlabeled estradiol; format: functional; method in brief: as §2
# [15] = Esophagus/blood distribution ratio was determined in immature female rats at 1 hr with unlabeled estradiol; format: functional; method in brief: as §2
# [16] = species: Rattus norvegicus; experiment: Percent injected dose per gram Muscle at 1 hr; format: functional; method in brief: as §2
# [17] = Tissue/blood distribution ratio was measured in immature female rats at 3h; format: functional; method in brief: as §1
# [18] = species: Rattus norvegicus; experiment: Percent injected dose per gram blood at 6 hr; format: functional; method in brief: as §3
# [19] = species: Rattus norvegicus; experiment: Percent injected dose per gram lung at 1 hr; format: functional; method in brief: as §1
# [20] = Esophagus/blood distribution ratio was determined in immature female rats at 1 hr; format: functional; method in brief: as §2
# [21] = species: Rattus norvegicus; experiment: Percent injected dose per gram thyroid at 3h; format: functional, Thyroid gland; method in brief: as §1
# [22] = Liver/blood distribution ratio was determined in immature female rats at 3h; format: functional; method in brief: as §3
# [23] = species: Rattus norvegicus; experiment: Percent injected dose per gram lung at 1 hr with unlabeled estradiol; format: functional; method in brief: as §4
# [24] = species: Rattus norvegicus; experiment: Percent injected dose per gram blood at 1 hr; format: functional; method in brief: as §2
# [25] = species: Rattus norvegicus; experiment: Percent injected dose per gram spleen at 6 hr; format: functional; method in brief: as §1
# [26] = Thyroid/blood distribution ratio was determined in immature female rats at 6 hr; format: functional; method in brief: as §1
# [27] = Lung/blood distribution ratio was determined in immature female rats at 3h; format: functional; method in brief: as §3
# [28] = Ovary/blood distribution ratio was determined in immature female rats at 6 hr; format: functional; method in brief: as §3
# [29] = species: Rattus norvegicus; experiment: Percent injected dose per gram Muscle at 6 hr; format: functional; method in brief: as §3
smiles,measurement,setting,value
CC[C@H](c1ccc(O)cc1)[C@@H](CBr)c1ccc(O)cc1,Ratio,[1],1
same,Ratio,[2],0.82
same,Injected dose,[3],1.02%
same,Ratio,[4],0.58 and 0.33%
same,Injected dose,[5],0.3%
same,Injected dose,[6],1.28%
same,Ratio,[7],0.48
same,Injected dose,[8],0.98%
same,Ratio,[9],0.76
same,Ratio,[10],0.6
same,Injected dose,[11],0.25%
same,Ratio,[12],0.49
same,Injected dose,[13],1.46%
same,Ratio,[14],0.84
same,Ratio,[15],0.59
same,Injected dose,[16],0.29%
same,Ratio,[17],1
same,Injected dose,[18],1.36%
same,Injected dose,[19],0.42%
same,Ratio,[20],0.54
same,Injected dose (g),[21],0.09%
same,Ratio,[22],0.84
same,Injected dose,[23],0.8%
same,Injected dose,[24],0.75%
same,Injected dose,[25],0.69%
same,Ratio,[26],0.13
same,Ratio,[27],0.68
same,Ratio,[28],1.41
same,Injected dose,[29],0.35%
